Blank lines part the entries; values can stand above or below the molecule they belong to.
Tests used:
Type in all cases: cell-based
[1] = biological target: T1, Stimulator of interferon genes protein (Homo sapiens, UniProt Q86WV6); assay: Activation of wild-type human STING expressed in HEK293T cells assessed as IRF3 reporter activation at 10 uM measured after 20 hrs by luciferase reporter gene assay
In short: (§1)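 HEK293T-hSTING cells carrying a secreted luciferase reporter under an IRF-inducible promoter, made by blasticidin selection and clonal selection; parental HEK293T-luciferase cells as control. 5 x 10^5 cells per well treated at a single concentration. Supernatant luciferase read after 20 h by Quanti-Luc, as % activation relative to a positive-control agonist.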

[2] = biological target: T1, Stimulator of interferon genes protein; assay: Activation of wild-type human STING expressed in HEK293T cells assessed as IRF3 reporter activation at 1 uM measured after 20 hrs by luciferase reporter gene assay; in short: as §1
[3] = biological target: T1, Stimulator of interferon genes protein; assay: Activation of wild-type human STING expressed in HEK293T cells assessed as IRF3 reporter activation at 20 uM measured after 20 hrs by luciferase reporter gene assay; settings: filed as activator; in short: as §1
[4] = biological target: T1, Stimulator of interferon genes protein; assay: Activation of wild-type human STING expressed in HEK293T cells assessed as IRF3 reporter activation at 100 uM measured after 20 hrs by luciferase reporter gene assay; in short: as §1
[5] = biological target: T1, Stimulator of interferon genes protein; assay: Activation of wild-type human STING expressed in HEK293T cells assessed as IRF3 reporter activation at 50 uM measured after 20 hrs by luciferase reporter gene assay; in short: as §1

T1 sequence (Q86WV6 whole entry): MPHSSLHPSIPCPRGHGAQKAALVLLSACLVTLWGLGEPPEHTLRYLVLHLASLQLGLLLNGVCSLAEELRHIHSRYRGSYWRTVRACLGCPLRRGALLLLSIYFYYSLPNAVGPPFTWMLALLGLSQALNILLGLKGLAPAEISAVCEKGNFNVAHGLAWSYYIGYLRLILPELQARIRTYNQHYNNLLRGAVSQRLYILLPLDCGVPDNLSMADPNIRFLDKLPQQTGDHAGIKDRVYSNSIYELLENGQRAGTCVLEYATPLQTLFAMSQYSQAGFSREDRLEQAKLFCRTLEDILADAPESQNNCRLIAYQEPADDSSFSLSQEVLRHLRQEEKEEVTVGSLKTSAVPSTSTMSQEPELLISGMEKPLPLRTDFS

Compound: CC1Cc2ccc(C(=O)NCc3c(F)cc(F)cc3F)cc2N(Cc2cc(F)cc(F)c2)S1(=O)=O (racemic)
Activity ([2]; filed as activator): 40%

Compound: COC1(C)C(=O)N(Cc2c(F)cccc2Cl)c2cc(C(=O)NCc3c(F)cc(F)cc3F)ccc21 (racemic)
Activity [2]: 20%

Compound: O=C(NCc1c(F)cc(F)cc1F)c1cnc2c(c1)N(Cc1cc(F)cc(F)c1)C(=O)CO2
Activity [2]: 3%

Compound: CC1(O)C(=O)N(Cc2c(F)cccc2Cl)c2cc(C(=O)NCc3c(F)cc(F)cc3F)ccc21 (racemic)
Activity [3]: 67%

Compound: CC1Cc2ccc(C(=O)NCc3c(F)cc(F)cc3F)cc2N(Cc2c(F)cccc2Cl)C1=O (racemic)
Activity ([2]; filed as activator): 92%

Compound: CC1Oc2ncc(C(=O)NCc3c(F)cc(F)cc3F)cc2N(Cc2cc(F)cc(F)c2)C1=O (racemic)
Activity [2]: 6%

Compound: CC1(C#N)C(=O)N(Cc2c(F)cccc2Cl)c2cc(C(=O)NCc3c(F)cc(F)cc3F)ccc21 (racemic)
Activity ([2]; filed as activator): 102%

Compound: O=C(NCc1c(F)cc(F)cc1F)c1ccc2c(c1)N(C(=O)c1c(F)cccc1Cl)CCO2
Activity [1]: 26%

Compound: CC1Oc2ccc(C(=O)NCc3c(F)cc(F)cc3F)cc2N(Cc2cc(F)cc(F)c2)C1=O (racemic)
Activity ([2]; filed as activator): 95%

Compound: CC1(C)C(=O)N(Cc2ccccc2F)c2cc(C(=O)NCc3c(F)cc(F)cc3F)ccc21
Activity ([2]; filed as activator): 116%

Compound: O=C(NCc1c(F)cc(F)cc1F)c1ccc2c(c1)N(Cc1c(F)cccc1Cl)C(=O)CC2
Activity ([2]; filed as activator): 107%

Compound: O=C(NCc1c(F)cc(F)cc1F)c1cnc2c(c1)N(Cc1cc(F)cc(F)c1)C(=O)CC2
Activity ([1]; filed as activator): 58%

Compound: CC1(C)CC(=O)N(Cc2cc(F)cc(F)c2)c2cc(C(=O)NCc3c(F)cc(F)cc3F)ccc21
Activity ([2]; filed as activator): 102%

Compound: O=C(NCc1c(F)cc(F)cc1F)c1ccc2c(n1)N(Cc1cc(F)cc(F)c1)C(=O)CC2
Activity [2]: 5%

Continued, values first:

Activity ([1]; filed as activator): 105%
Compound: O=C(NCc1ccco1)c1ccc2c(c1)N(Cc1c(F)cccc1Cl)C(=O)CC2

Activity [1]: -1%
Compound: O=C(NCc1ccco1)c1ccc2[nH]c(=O)n(Cc3ccccc3Cl)c2c1

Activity [1]: 30%
Compound: O=C(NCc1ccco1)c1ccc2c(c1)N(Cc1c(F)cccc1Cl)C(=O)CO2

Activity [1]: -1%
Compound: CN1C(=O)C(C)(Cc2ccccc2)c2cc(C(=O)NCc3ccco3)ccc21 (stereo unspecified)

Activity [1]: -1%
Compound: O=C(NCc1ccco1)c1ccc2c(c1)N(Cc1ccccc1)C(=O)CCO2

Activity ([1]; filed as activator): 73%
Compound: CC1(C)C(=O)N(Cc2ccccc2F)c2cc(C(=O)NCc3ccco3)ccc21

Activity [4]: 7%
Compound: O=C(NCc1ccco1)c1ccc2c(c1)N(Cc1c(F)cccc1Cl)C(=O)C[S+]2[O-] (stereo unspecified)

Activity [1]: 27%
Compound: O=C(NCc1ccco1)c1ccc2c(c1)N(Cc1ccccc1)C(=O)CS2

Activity [5]: 0%
Compound: O=C(NCc1ccco1)c1ccc2c(c1)N(Cc1ccccc1F)C(=O)C2=O

Activity [1]: -1%
Compound: O=C(NCc1ccco1)c1ccc2ccn(Cc3ccccc3)c2c1

Activity [1]: 6%
Compound: O=C(NCc1ccco1)c1ccc2c(c1)N(Cc1c(F)cccc1Cl)C(=O)C21CC1

Activity [1]: 0%
Compound: O=C(NCc1ccco1)c1ccc2[nH]c(=O)n(Cc3ccccc3)c(=O)c2c1
